Consider 16 compounds from ChEMBL document CHEMBL1125868, “Antidopaminergic effects of the stereoisomers of N-[(1-alkyl-2- pyrrolidinyl)methyl]-5-sulfamoylbenzamides and -2,3-dihydrobenzofuran-7-carboxamides” (J Med Chem, 1991).

Molecules are shown by their SMILES.

Chain of D(2) dopamine receptor (P61169 whole entry): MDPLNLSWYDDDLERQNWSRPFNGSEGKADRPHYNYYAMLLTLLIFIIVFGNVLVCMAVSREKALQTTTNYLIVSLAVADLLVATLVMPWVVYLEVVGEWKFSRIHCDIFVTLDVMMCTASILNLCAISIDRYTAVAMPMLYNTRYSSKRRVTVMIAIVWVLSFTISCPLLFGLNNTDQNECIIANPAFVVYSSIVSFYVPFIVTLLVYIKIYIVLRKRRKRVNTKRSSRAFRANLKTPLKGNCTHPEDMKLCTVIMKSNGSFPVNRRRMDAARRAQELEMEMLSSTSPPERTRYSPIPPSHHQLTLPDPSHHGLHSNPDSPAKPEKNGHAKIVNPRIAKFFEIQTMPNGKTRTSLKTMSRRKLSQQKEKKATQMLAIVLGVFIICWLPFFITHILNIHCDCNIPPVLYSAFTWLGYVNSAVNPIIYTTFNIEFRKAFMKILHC

For one test, the system named is Mus musculus. Description: Ability to inhibit apomorphine induced hyperactivity in mice after intraperitoneal administration. The format is functional. Conditions: ip. The method in brief: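 Male mice in groups of three, dosed ip 1 h before apomorphine HCl 0.5 mg/kg sc. Motor activity counted for 20 min right after apomorphine.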
By ED50 is commonly meant the midpoint of the dose-response relation. Low readings indicate greater potency, high ones weaker potency. As to `CCCCN1CCC[C@@H]1CNC(=O)c1cc(S(N)(=O)=O)cc2c1O[C@@H](C)C2`, the 50% effect level (ED50) was put at a dose of 3.7 mg/kg.
On the same count and under the same terms, to `CCN1CCC[C@@H]1CNC(=O)c1cc(S(N)(=O)=O)cc2c1O[C@@H](C)C2` belongs 71.7 mg/kg.
On to `CCCCCCN1CCC[C@@H]1CNC(=O)c1cc(S(N)(=O)=O)ccc1OC`, for which it took a dose of 28.2 mg/kg to reach the 50% effect level (ED50).
On the same count and under the same terms, to `CCCCCCN1CCC[C@@H]1CNC(=O)c1cc(S(N)(=O)=O)cc2c1O[C@@H](C)C2` belongs 12.2 mg/kg.
The same measure, in the same setting: to `CCCCCCN1CCC[C@H]1CNC(=O)c1cc(S(N)(=O)=O)cc2c1O[C@@H](C)C2` belongs greater than 100 mg/kg; to `CCN1CCC[C@H]1CNC(=O)c1cc(S(N)(=O)=O)cc2c1O[C@H](C)C2`, 11 mg/kg; to `CCCCN1CCC[C@H]1CNC(=O)c1cc(S(N)(=O)=O)cc2c1O[C@@H](C)C2`, 38.8 mg/kg.
Same read-out and setting: to `CCN1CCC[C@@H]1CNC(=O)c1cc(S(N)(=O)=O)ccc1OC` belongs greater than 250 mg/kg; to `CCCCN1CCC[C@H]1CNC(=O)c1cc(S(N)(=O)=O)ccc1OC`, 49.2 mg/kg.
In turn, `CCCCCCN1CCC[C@H]1CNC(=O)c1cc(S(N)(=O)=O)ccc1OC` yielded an ED50 greater than 100 mg/kg.
The same measure, in the same setting: to `CCCCN1CCC[C@H]1CNC(=O)c1cc(S(N)(=O)=O)cc2c1O[C@H](C)C2` belongs 72.1 mg/kg.
Same read-out and setting: to `CCN1CCC[C@H]1CNC(=O)c1cc(S(N)(=O)=O)cc2c1O[C@@H](C)C2` belongs 5.7 mg/kg.
Still for that read-out and setting: to `CCCCN1CCC[C@@H]1CNC(=O)c1cc(S(N)(=O)=O)ccc1OC` belongs 92.3 mg/kg.
For the compound `CCN1CCC[C@H]1CNC(=O)c1cc(S(N)(=O)=O)ccc1OC` [LEVOSULPIRIDE], the 50% effect level (ED50) was put at a dose of 9.3 mg/kg.
Same read-out and setting: to `CCCCN1CCC[C@@H]1CNC(=O)c1cc(S(N)(=O)=O)cc2c1O[C@H](C)C2` belongs 11.6 mg/kg; to `CCN1CCC[C@@H]1CNC(=O)c1cc(S(N)(=O)=O)cc2c1O[C@H](C)C2`, 145 mg/kg.

Another test deals with Dopamine receptor (Mus musculus). Briefly: Inhibitory effects on the hyperactivity against dopamine receptor after peroral administration.
Details: not given
`CCN1CCC[C@@H]1CNC(=O)c1cc(S(N)(=O)=O)cc2c1O[C@@H](C)C2` registered an ED50 of 419 mg/kg.
On the same count and under the same terms, to `CCCCCCN1CCC[C@@H]1CNC(=O)c1cc(S(N)(=O)=O)ccc1OC` belongs 65 mg/kg; to `CCN1CCC[C@H]1CNC(=O)c1cc(S(N)(=O)=O)cc2c1O[C@H](C)C2`, 87.3 mg/kg.
With `CCCCN1CCC[C@H]1CNC(=O)c1cc(S(N)(=O)=O)ccc1OC`, the ED50 is 135 mg/kg.
Still for that read-out and setting: to `CCCCCCN1CCC[C@H]1CNC(=O)c1cc(S(N)(=O)=O)ccc1OC` belongs greater than 100 mg/kg.
The same measure, in the same setting: to `CCN1CCC[C@H]1CNC(=O)c1cc(S(N)(=O)=O)cc2c1O[C@@H](C)C2` belongs 60.3 mg/kg; to `CCCCN1CCC[C@@H]1CNC(=O)c1cc(S(N)(=O)=O)ccc1OC`, 184 mg/kg.

A further test has as its target D(2) dopamine receptor (Rattus norvegicus, UniProt P61169). Description: Binding affinity towards dopamine receptor D2 using as [3H]-spiperone radioligand.
Details: not given
A digest of the protocol:
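Rat striatal membranes washed in 50 mM Tris-HCl pH 7.7, then resuspended in 50 mM Tris-HCl pH 7.1 with NaCl, KCl, CaCl2, MgCl2, ascorbate and 10 μM pargyline, preincubated 10 min at 37 °C. Incubated with [3H]spiperone (0.2 nM final) for 20 min at 37 °C, then filtered. IC50 read from concentration-inhibition curves.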
For orientation: Ki means a measure of affinity in units of concentration, obtained from inhibition or displacement. High values mean a looser hold on the target, low ones a stronger hold on the target. In turn, `CCCCN1CCC[C@@H]1CNC(=O)c1cc(S(N)(=O)=O)cc2c1O[C@@H](C)C2` showed an inhibition constant (Ki) of 9.4 nM.
In turn, `CCN1CCC[C@@H]1CNC(=O)c1cc(S(N)(=O)=O)cc2c1O[C@@H](C)C2` came in with a Ki of 400 nM.
Still for that read-out and setting: to `CCCCCCN1CCC[C@@H]1CNC(=O)c1cc(S(N)(=O)=O)ccc1OC` belongs 59 nM; to `CCCCCCN1CCC[C@@H]1CNC(=O)c1cc(S(N)(=O)=O)cc2c1O[C@@H](C)C2`, 6.7 nM; to `CCN1CCC[C@H]1CNC(=O)c1cc(S(N)(=O)=O)cc2c1O[C@H](C)C2`, 21 nM.
Still for that read-out and setting: to `CCCCN1CCC[C@H]1CNC(=O)c1cc(S(N)(=O)=O)cc2c1O[C@@H](C)C2` belongs 95 nM; to `CCCCN1CCC[C@H]1CNC(=O)c1cc(S(N)(=O)=O)ccc1OC`, 51 nM; to `CCCCCCN1CCC[C@H]1CNC(=O)c1cc(S(N)(=O)=O)ccc1OC`, 1400 nM.
Still for that read-out and setting: to `CCCCN1CCC[C@H]1CNC(=O)c1cc(S(N)(=O)=O)cc2c1O[C@H](C)C2` belongs 210 nM; to `CCN1CCC[C@H]1CNC(=O)c1cc(S(N)(=O)=O)cc2c1O[C@@H](C)C2`, 9.6 nM; to `CCCCN1CCC[C@@H]1CNC(=O)c1cc(S(N)(=O)=O)ccc1OC`, 230 nM.
As to `CCN1CCC[C@@H]1CNC(=O)c1cc(S(N)(=O)=O)cc2c1O[C@H](C)C2`, the Ki stood at 650 nM.
